Source: BindingDB's records for doi:10.1021/jm00074a030 (Wellcome Research Laboratories, 1993)

Target: Thymidylate synthase (Homo sapiens, UniProt P04818)
Assay: Inhibition of purified human thymidylate synthase (TS) isolated from an Escherichia coli harboring a plasmid with thy A gene cloned from SV40 transformed human fibroblast cells
Method in brief: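 Purified recombinant human TS, expressed in E. coli from a thyA gene cloned from SV40-transformed human fibroblasts. Inhibition was measured by a modified tritium-release assay. Ki was estimated by treating compounds as tight-binding noncompetitive inhibitors.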

Chain of Thymidylate synthase (P04818 whole entry): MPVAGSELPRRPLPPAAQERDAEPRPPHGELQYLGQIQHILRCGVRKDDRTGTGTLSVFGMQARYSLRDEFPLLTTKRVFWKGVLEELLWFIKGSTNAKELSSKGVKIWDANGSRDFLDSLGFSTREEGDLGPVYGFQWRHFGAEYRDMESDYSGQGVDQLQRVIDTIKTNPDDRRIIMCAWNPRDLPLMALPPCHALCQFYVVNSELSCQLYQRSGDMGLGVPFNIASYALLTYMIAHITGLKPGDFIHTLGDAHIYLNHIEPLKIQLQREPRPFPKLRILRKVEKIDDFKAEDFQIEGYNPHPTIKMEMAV

Row | Ki [nM] | SMILES
1 | 20 | Nc1nc(O)c2c(ccc3ccc(Br)cc32)n1
2 | 16400 | Nc1nc2ccc3cc(S(=O)(=O)Nc4ccc(C(=O)N[C@@H](CCC(=O)O)C(=O)O)cc4)c(Br)cc3c2c(=O)[nH]1
3 | 100 | Nc1nc(O)c2c(ccc3ccc(NS(=O)(=O)c4ccc(C(=O)N[C@@H](CCC(=O)O)C(=O)O)cc4)cc32)n1
